Calls of active or inactive are those of the source. Some results are limits rather than exact numbers.

In series [1] the test system is Cavia porcellus. Nature of the series: Effect on QT interval prolongation in Dunkin-Hartley guinea pigs at 3 mg/kg, iv. It counts as functional, organism-based. The arrangement: dose 3 mg/kg.
Series [2] concerns Rattus norvegicus. As to the kind of experiment: Inhibition of increase in histamine-induced cutaneous vascular permeability in orally dosed Wistar rat model after 1 hrs. The series is classed as functional. The note with it: po. A digest of the protocol: (§1)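 Male Wistar rats (150-175 g), fasted, dosed orally in 0.5% methylcellulose/0.1% Tween 80 (10 mL/kg), n=5. At 1 or 8 h after dosing, four intradermal injections of 5 µg histamine were given, plus iv 0.5% Evans Blue. Papule area (ellipse) measured 1 h later. ED50 in mg/kg po.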

Series [3] concerns the target T1, Adrenergic receptor alpha-1 (Rattus norvegicus, UniProt P15823+P23944+P43140).
T1 sequence (P15823 whole entry): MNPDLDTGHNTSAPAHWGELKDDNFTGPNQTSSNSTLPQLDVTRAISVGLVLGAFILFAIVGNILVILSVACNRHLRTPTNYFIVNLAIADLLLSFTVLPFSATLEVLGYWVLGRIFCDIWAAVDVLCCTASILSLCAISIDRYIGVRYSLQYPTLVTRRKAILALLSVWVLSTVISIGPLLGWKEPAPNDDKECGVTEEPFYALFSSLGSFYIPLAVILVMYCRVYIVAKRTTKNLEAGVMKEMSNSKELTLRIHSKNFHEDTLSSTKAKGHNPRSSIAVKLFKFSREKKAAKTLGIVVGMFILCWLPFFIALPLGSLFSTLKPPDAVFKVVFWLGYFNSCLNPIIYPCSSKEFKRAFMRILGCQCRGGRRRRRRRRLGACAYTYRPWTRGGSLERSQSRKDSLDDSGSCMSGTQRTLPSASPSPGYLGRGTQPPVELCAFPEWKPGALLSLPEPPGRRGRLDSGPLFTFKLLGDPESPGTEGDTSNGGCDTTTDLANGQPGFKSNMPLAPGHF
T1 sequence (P23944 whole entry): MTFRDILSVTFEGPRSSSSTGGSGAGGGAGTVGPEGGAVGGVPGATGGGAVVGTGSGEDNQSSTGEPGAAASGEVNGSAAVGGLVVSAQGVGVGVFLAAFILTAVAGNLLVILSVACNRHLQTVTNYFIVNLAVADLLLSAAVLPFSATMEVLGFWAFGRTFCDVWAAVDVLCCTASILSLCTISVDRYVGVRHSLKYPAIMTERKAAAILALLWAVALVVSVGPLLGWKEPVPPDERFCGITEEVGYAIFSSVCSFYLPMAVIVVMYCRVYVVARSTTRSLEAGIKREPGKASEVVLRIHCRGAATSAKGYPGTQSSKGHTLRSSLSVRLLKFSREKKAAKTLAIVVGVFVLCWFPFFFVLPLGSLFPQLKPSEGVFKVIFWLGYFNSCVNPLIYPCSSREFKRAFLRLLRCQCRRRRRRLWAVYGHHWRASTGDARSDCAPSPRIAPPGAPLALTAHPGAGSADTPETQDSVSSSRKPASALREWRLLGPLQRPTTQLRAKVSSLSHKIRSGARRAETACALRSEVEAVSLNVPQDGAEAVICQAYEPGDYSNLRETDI
T1 sequence (P43140 whole entry): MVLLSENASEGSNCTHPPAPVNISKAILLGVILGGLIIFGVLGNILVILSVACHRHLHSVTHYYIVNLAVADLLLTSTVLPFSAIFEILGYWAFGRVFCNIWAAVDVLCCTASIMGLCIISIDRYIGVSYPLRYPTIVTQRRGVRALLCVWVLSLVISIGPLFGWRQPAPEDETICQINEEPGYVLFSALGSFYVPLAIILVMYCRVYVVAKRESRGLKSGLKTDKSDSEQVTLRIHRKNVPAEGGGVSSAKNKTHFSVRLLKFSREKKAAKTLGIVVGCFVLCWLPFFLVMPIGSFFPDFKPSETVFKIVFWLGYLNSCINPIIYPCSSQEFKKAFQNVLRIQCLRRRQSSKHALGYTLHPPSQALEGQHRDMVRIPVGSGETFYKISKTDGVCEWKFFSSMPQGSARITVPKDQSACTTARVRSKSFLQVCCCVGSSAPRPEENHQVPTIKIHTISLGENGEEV
Nature of the series: Displacement of [3H]prazosin from adrenergic alpha-1 receptor in rat brain membranes. It counts as cell membranes. An outline of the steps: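 Rat brain membranes (340 µg protein/mL) with 0.25 nM [3H]-prazosin in 50 mM Tris-HCl pH 7.7, room temperature, 60 min, filtration. Nonspecific binding with 100 µM prazosin. Several concentrations run in duplicate; IC50 by nonlinear regression.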

For series [4], the system named is Rattus norvegicus. As to the kind of experiment: Inhibition of increase in histamine-induced cutaneous vascular permeability in orally dosed Wistar rat model after 4 hrs. It counts as functional. Particulars: po. An outline of the steps: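 Fasted male rats (150-175 g; n=5 per condition) dosed orally in 0.5% methylcellulose/0.1% Tween 80. At 4 h, under light ether, received four intradermal injections of 5 µg histamine, then 0.5% Evans Blue iv. Killed 1 h later. Papule area from maximum and minimum diameters (ellipse); inhibition of papule area; ED50 (mg/kg, po).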

In series [5] the test system is Rattus norvegicus. Nature of the series: Inhibition of increase in histamine-induced cutaneous vascular permeability in orally dosed Wistar rat model after 8 hrs. It counts as functional. Particulars: po. An outline of the steps: as §1
Series [6] in a line: Half life in Wistar rat at 1 mg/kg, iv after 8 hrs. It counts as ADME, organism-based. Further details: dose 1 mg/kg, route intravenous. The note with it: in vivo. An outline of the steps:
(§2)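 Male Wistar rats, fasted overnight, dosed iv at 1 mg/kg. Blood sampled from 0.1 to 24 h; plasma stored at -20 °C. Levels measured by isocratic HPLC-UV (225 nm) after on-line solid-phase extraction, or by HPLC-MS (ESI+) for one analyte. Parameters from noncompartmental analysis.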

For series [7], the target named is Histamine H1 receptor (Mus musculus) (UniProt P70174). As to the kind of experiment: Ex vivo displacement of [3H]mepyramine from brain histamine H1 receptor in orally dosed Swiss Albino mouse. It counts as functional, organism-based. A digest of the protocol:
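Overnight-fasted male mice (20-25 g) dosed orally at several doses (0.5% methylcellulose/0.1% Tween 80, 10 mL/kg), killed 90 min later. Whole brain homogenised in ice-cold 0.05 M Na+/K+ phosphate pH 7.4; aliquots incubated in triplicate with 2 nM final [3H]-mepyramine, 40 min at 30 °C, then filtered. Nonspecific binding from 30 mg/kg po D-chlorpheniramine; total binding from vehicle. Three animals per dose; ED50 reported.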
On the technique in general: Loss of bound radioactivity is the signal in a displacement assay; it reports binding, not function.

A short description of series [8]: Volume of distribution at steady state in Wistar rat at 1 mg/kg, iv after 8 hrs. It counts as ADME, organism-based. Further details: dose 1 mg/kg, route intravenous. Particulars: in vivo, read-out: Vss. A digest of the protocol: as §2
The nature of series [9]: Clearance in Wistar rat at 1 mg/kg, iv after 8 hrs. It counts as ADME, organism-based. Further details: dose 1 mg/kg, route intravenous. Particulars: in vivo. An outline of the steps:
as §2

In series [10] the test system is Cavia porcellus. Nature of the series: Effect on QT interval prolongation in Dunkin-Hartley guinea pigs at 30 mg/kg, iv. The series is classed as functional, organism-based. Further details: dose 30 mg/kg. A digest of the protocol:
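Male guinea pigs (500-600 g), urethane 1.5 g/kg anaesthesia, ventilated (10 mL/kg, 60 cycles/min). Stabilised at least 30 min, then 3-min jugular iv perfusion at 3, 10 and 30 mg/kg. Surface ECG recorded at end of perfusion and at 15, 30, 45 and 60 min. QTc by Bazett; change in ms from baseline. Vehicle-only controls.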

The target of the next series is CYP3A4 (Homo sapiens, UniProt P08684). As to the kind of experiment: Inhibition of CYP3A4 in human microsomes at 25 uM. The series is classed as ADME, Microsome.
The target in the next series is Histamine H1 receptor (Cavia porcellus, UniProt P31389). As to the kind of experiment: Displacement of [3H]mepyramine from histamine H1 receptor in guinea pig cerebellum membranes. It counts as cell membranes, Membrane. A digest of the protocol: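 Guinea pig cerebellum membranes (160 µg/mL) incubated with 0.7 nM [3H]-mepyramine at 30 °C for 30 min, 0.5 mL final volume, ended by filtration. Nonspecific binding with 10 µM promethazine. At least six concentrations in duplicate; IC50 by nonlinear regression. Compound stocks 10^-2 M in DMSO, diluted in 50% DMSO.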
Chain of Histamine H1 receptor (P31389 whole entry): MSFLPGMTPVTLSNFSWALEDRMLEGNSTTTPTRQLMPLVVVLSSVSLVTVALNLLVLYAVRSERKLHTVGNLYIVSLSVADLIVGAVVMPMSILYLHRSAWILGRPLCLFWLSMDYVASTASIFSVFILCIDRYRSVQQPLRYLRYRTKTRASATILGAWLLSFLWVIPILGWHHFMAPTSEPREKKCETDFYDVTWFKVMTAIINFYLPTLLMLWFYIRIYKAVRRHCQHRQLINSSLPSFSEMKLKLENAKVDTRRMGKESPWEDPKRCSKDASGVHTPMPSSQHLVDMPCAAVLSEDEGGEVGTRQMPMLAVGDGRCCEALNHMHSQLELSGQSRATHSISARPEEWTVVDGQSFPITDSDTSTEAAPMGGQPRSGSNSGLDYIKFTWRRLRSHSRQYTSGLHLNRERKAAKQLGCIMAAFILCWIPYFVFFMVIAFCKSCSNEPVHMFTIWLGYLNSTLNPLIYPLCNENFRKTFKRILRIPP

Chain of Histamine H1 receptor (Mus musculus) (P70174 whole entry): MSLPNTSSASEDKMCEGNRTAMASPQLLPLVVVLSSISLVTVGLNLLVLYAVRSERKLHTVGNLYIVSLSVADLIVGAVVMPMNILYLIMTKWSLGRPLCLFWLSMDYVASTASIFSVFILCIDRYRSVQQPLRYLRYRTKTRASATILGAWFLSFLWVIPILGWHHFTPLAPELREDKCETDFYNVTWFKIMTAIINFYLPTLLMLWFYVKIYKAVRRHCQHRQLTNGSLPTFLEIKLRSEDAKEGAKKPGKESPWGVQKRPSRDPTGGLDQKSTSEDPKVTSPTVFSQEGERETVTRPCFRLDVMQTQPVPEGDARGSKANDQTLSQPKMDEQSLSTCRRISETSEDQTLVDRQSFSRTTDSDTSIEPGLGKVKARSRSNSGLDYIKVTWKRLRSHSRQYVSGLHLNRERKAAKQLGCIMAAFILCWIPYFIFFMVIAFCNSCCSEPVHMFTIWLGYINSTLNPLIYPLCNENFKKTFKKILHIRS
Chain of CYP3A4 (P08684 whole entry): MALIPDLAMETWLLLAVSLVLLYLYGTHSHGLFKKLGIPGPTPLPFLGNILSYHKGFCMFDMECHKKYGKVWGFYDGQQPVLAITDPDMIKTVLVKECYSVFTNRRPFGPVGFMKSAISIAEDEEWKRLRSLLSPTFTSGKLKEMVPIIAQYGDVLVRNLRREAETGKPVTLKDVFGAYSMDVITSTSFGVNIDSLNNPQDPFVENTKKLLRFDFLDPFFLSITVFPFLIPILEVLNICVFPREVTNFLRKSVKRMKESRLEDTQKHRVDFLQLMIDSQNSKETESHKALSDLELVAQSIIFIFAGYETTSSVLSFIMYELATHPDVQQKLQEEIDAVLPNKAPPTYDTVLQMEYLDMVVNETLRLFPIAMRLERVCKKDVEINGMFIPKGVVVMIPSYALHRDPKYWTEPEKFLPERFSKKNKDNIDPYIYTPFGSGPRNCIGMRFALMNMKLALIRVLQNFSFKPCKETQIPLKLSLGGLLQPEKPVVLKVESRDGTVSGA

For the molecule `O=C(O)COCCN1CCN(C(c2ccccc2)c2ccc(Cl)cc2)CC1` (configuration not stated), the outcome in the series on Cavia porcellus [1] was inactive.
For orientation: ED50 means the midpoint of the dose-response relation. Low readings indicate greater potency, high ones weaker potency. Usually IC50 stands for the concentration needed to halve the response being measured. High values mean lower potency, low ones higher potency. As a reminder, the half-life is the time needed for the level to fall by half in the phase considered. Higher therefore signals slow decline. As usually defined, the clearance is a measure of how efficiently the substance is removed, as volume per time. The low end stands for a low capacity for elimination, the high end for a high capacity for elimination. In general, inhibition refers to the drop in the measured response relative to a control, in per cent. For the molecule `COCCn1cc(C2CCN(Cc3ccc(OC)c(C(=O)O)c3)CC2)c2ccccc21`, the ED50 in the series with Rattus norvegicus [2] is 0.03 mg/kg; in the series with Rattus norvegicus [4], 0.05 mg/kg; with Rattus norvegicus [5] it was 0.14 mg/kg (antagonist); in [7], 9.5 mg/kg. Moreover, the IC50 in series [3] is over 10 µM. In [6], this molecule gave a half-life of 3.9 h. The Vd in series [8] came to 0.6 L/kg. The clearance in series [9] is 0.2 L/h/kg. For the same molecule, the outcome in the series on Cavia porcellus [10] was inactive. At CYP3A4, the inhibition at 25 µM is -9%.
Take `COCCn1cc(C2CCN(CCOc3ccccc3C(=O)O)CC2)c2ccc(F)cc21`: the ED50 in the series with Rattus norvegicus [2] was 0.16 mg/kg; with Rattus norvegicus [4], 0.29 mg/kg; with Rattus norvegicus [5] it was 0.13 mg/kg (antagonist); in series [7] it was 40 mg/kg. The IC50 was 0.14 µM (antagonist) on Histamine H1 receptor and over 10 µM in series [3]. Moreover, the half-life in series [6] is 3.4 h. Besides, the Vd in series [8] is 0.3 L/kg. In addition, the clearance in series [9] is 0.1 L/h/kg. Besides, in the series with Cavia porcellus [10], the result was inactive. Moreover, on CYP3A4, the inhibition at 25 µM turned out to be 15%.

The record behind these values is ChEMBL document CHEMBL1149258, “Synthesis and structure-activity relationships of novel histamine H1 antagonists: indolylpiperidinyl benzoic acid derivatives” (J Med Chem, 2004).
